Measurements taken from article PMC9742152 (ChemMedChem, 2022).
Where two headings read alike, the source gives them in different places.

Columns and labels:
steroid sulfatase (STS) [1] = target: T1, steroid sulfatase (STS) (Homo sapiens, UniProt P08842); assay: In vitro cell-free sulfatase assay, JEG-3 lysate; type: biochemical
T1 sequence (P08842 22-583): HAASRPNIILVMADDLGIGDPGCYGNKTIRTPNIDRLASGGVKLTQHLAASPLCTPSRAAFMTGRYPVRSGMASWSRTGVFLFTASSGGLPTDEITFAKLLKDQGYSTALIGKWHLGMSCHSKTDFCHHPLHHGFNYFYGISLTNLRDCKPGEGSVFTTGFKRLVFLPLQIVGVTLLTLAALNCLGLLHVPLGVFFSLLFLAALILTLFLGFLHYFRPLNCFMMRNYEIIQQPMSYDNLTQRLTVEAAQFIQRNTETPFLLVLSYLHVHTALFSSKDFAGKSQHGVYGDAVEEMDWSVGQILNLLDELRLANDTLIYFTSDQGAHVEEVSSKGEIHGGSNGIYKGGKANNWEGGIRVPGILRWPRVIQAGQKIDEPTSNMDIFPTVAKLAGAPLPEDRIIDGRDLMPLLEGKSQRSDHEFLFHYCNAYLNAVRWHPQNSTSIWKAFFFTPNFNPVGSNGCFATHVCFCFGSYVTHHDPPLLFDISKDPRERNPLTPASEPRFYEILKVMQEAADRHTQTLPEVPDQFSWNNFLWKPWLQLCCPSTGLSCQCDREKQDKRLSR

[2] = test system: MCF-7 breast cancer cells; assay: Anti-proliferative assay, MCF-7 cells; type: cell-based, human; conditions: read-out: GI50 MCF-7
Method in brief: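 MCF-7 cells kept at 37 °C, 5% CO2 in RPMI 1640 with 17% FBS, 2 mM L-glutamine and gentamicin, in full (not estrogen-deprived) media; seeded 5000 cells/well, grown 24 h without compound, then exposed to test compound at 10−9–10−4 M or vehicle. Cell protein measured by sulforhodamine B staining at 96 h; GI50 is the mean of two determinations.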

steroid sulfatase (STS) [3] = target: T1, steroid sulfatase (STS); assay: In vitro whole cell sulfatase assay, intact JEG-3 cells; type: cell-based
[4] = test system: MDA MB-231 breast cancer cells; assay: Anti-proliferative assay, MDA MB-231 cells; type: cell-based, human; conditions: read-out: GI50 MDA MB-231
Method in brief: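 MDA MB-231 cells kept at 37 °C, 5% CO2 in RPMI-1640 with 10% FBS, penicillin and streptomycin; seeded 8000 cells/well, allowed to adhere 24 h, then given test compound or vehicle. BrdU incorporation kit assay run at 48 h; signal expressed as percent of mean control to derive GI50; experiments in triplicate, mean of three determinations.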

Bovine brain tubulin [5] = assay: Inhibition of [3H]colchicine binding to tubulin; conditions: 5 μM inhibitor, 5.0 μM [3H]colchicine, 1.0 μM tubulin, mean ±SD
Bovine brain tubulin [6] = assay: Inhibition of tubulin assembly; type: biochemical; conditions: for IC50: read-out: Tubulin assembly IC50, 10 μM tubulin, mean ±SD
UACC-62 = assay: NCI 60-cell line assay, Melanoma UACC-62; type: cell-based
HOP-62 = assay: NCI 60-cell line assay, Lung HOP-62; type: cell-based
NCI-60 cell line panel = assay: NCI 60-cell line assay, mean over whole panel; type: cell-based; conditions: for IC50: read-out: MGM (mean concentration that caused 50% growth inhibition in all 60 cell lines)
HCT-116 = assay: NCI 60-cell line assay, Colon HCT-116; type: cell-based
[7] = Hydrolysis in wet DMSO-d6 at 25 °C followed by 1H NMR; conditions: for % hydrolysed (conversion into the phenol) after 30 days: wet DMSO-d6, room temperature, water/substrate ~60:1
SN12C = assay: NCI 60-cell line assay, Renal SN12C; type: cell-based; conditions: read-out: GI50 Renal SN12C
OVCAR-3 = assay: NCI 60-cell line assay, Ovarian OVCAR-3; type: cell-based
SF-539 = assay: NCI 60-cell line assay, CNS SF-539; type: cell-based; conditions: read-out: GI50 CNS SF-539
[8] = cited from earlier work
[9] = MCF-7, full media, 96 h, mean of two determinations
[10] = wet DMSO-d6, 25 °C, 0 days, 1H NMR
[11] = wet DMSO-d6, 25 °C, 15 days, 1H NMR
[12] = wet DMSO-d6, 25 °C, 30 days, 1H NMR
[13] = NCI-60, mean of three determinations
[14] = Homo sapiens, UACC-62, read-out: GI50 Melanoma UACC-62
[15] = Homo sapiens, HOP-62, read-out: GI50 Lung HOP-62
[16] = Homo sapiens, HCT-116, read-out: GI50 Colon HCT-116
[17] = Homo sapiens, OVCAR-3, read-out: GI50 Ovarian OVCAR-3

C[C@]12CC[C@@H]3c4cc(OC(F)F)c(OS(N)(=O)=O)cc4CC[C@H]3[C@@H]1CCC2=O [Compound 16, 2-Difluoromethoxy-3-sulfamoyloxyestra-1,3,5(10)-trien-17-one]
IC50 (steroid sulfatase (STS) [1]): 56 nM
GI50 ([2]; Homo sapiens, MCF7, 96 h): 580 nM
IC50 (steroid sulfatase (STS) [3]): 5.6 nM
GI50 ([4]; Homo sapiens, MDA-MB-231, 48 h): 990 nM
Colchicine binding (% Inhibition) (Bovine brain tubulin [5]): 32 ± 4%
IC50 (Bovine brain tubulin [6]): 4.3 ± 0.2 µM

COc1ccc(/C=C\c2cc(OC)c(OC)c(OC)c2)cc1O [CA-4, combretastatin A-4, reference compound]
Colchicine binding (% Inhibition) (Bovine brain tubulin [5]): 98 ± 1%

C[C@]12CC[C@@H]3c4cc(OC(F)F)c(OS(N)(=O)=O)cc4CC[C@H]3[C@@H]1CC[C@@H]2OS(N)(=O)=O [Compound 10, 2-Difluoromethoxy-3–17β-bis-sulfamoyloxyestra-1,3,5(10)-triene]
GI50 (UACC-62; read-out: GI50 Melanoma UACC-62, NCI-60, mean of three determinations): 564 nM
GI50 (HOP-62; read-out: GI50 Lung HOP-62, NCI-60, mean of three determinations): 1980 nM
overall anti-proliferative activity in NCI 60-cell line panel (in words) (NCI-60 cell line panel; average GI50, NCI-60): sub-micromolar
IC50 (NCI-60 cell line panel; all 60 cell lines): 661 nM
GI50 [2, 9]: 280 nM
GI50 (HCT-116; read-out: GI50 Colon HCT-116, NCI-60, mean of three determinations): 474 nM
% of the compound in the reaction mixture, 0 days [7, 10]: 100%
% of the compound in the reaction mixture, 15 days [7, 11]: 32%
% of the compound in the reaction mixture, 30 days [7, 12]: 8%
T1/2 of hydrolysis ([7]; wet DMSO-d6, estimated from Table 1): ~ 10 days
% hydrolysed (conversion into the phenol) after 30 days ([7]; 30 days): 92%
GI50 (SN12C; [13]): 567 nM
GI50 ([4]; MDA MB-231, 48 h, mean of three determinations): 740 nM
GI50 (OVCAR-3; read-out: GI50 Ovarian OVCAR-3, NCI-60, mean of three determinations): 527 nM
Colchicine binding (% Inhibition) (Bovine brain tubulin [5]): 19 ± 0.5%
IC50 (Bovine brain tubulin [6]): 3.9 ± 0.5 µM
fold less active than CA-4 in tubulin assembly (Bovine brain tubulin [6]; vs CA-4): about 3 fold
GI50 (SF-539; [13]): 266 nM

C[C@]12CC[C@@H]3c4cc(OC(F)F)c(O)cc4CC[C@H]3[C@@H]1CC[C@@H]2O [Compound 9, 2-Difluoromethoxy-3,17β-bis-hydroxyestra-1,3,5(10)-triene]
GI50 ([2]; Homo sapiens, MCF7, 96 h): 2600 nM
GI50 ([4]; Homo sapiens, MDA-MB-231, 48 h): 3030 nM
IC50 (Bovine brain tubulin [6]): 12.4 ± 0.1 µM

C[C@]12CC[C@@H]3c4cc(OC(F)F)c(O)cc4CC[C@H]3[C@@H]1CCC2=O [Compound 15, 2-Difluoromethoxy-3-hydroxyestra-1,3,5(10)-trien-17-one]
GI50 ([2]; Homo sapiens, MCF7, 96 h): > 5000 nM
GI50 ([4]; Homo sapiens, MDA-MB-231, 48 h): > 10000 nM
IC50 (Bovine brain tubulin [6]): > 20 µM

C[C@]12CC[C@@H]3c4cc(OC(F)F)c(O)cc4CC[C@H]3[C@@H]1CC[C@@H]2OS(N)(=O)=O [Compound 11, 2-Difluoromethoxy-3-hydroxy-17β-sulfamoyloxyestra-1,3,5(10)-triene]
GI50 (UACC-62; [14]): 460 nM
IC50 (steroid sulfatase (STS) [1]): > 5000 nM
STS inhibition in JEG-3 lysate (in words) (steroid sulfatase (STS) [1]; JEG-3 lysate): inactive
GI50 (HOP-62; [15]): 648 nM
IC50 (NCI-60 cell line panel; 60 cell): 813 nM
GI50 ([2]; Homo sapiens, MCF7, 96 h): > 5000 nM
GI50 (HCT-116; [16]): 375 nM
% of the compound in the reaction mixture, 0 days [7, 10]: 0%
% of the compound in the reaction mixture, 15 days [7, 11]: 68%
% of the compound in the reaction mixture, 30 days [7, 12]: 92%
GI50 (SN12C; Homo sapiens, SN12C): 1220 nM
GI50 ([4]; Homo sapiens, MDA-MB-231, 48 h): > 10000 nM
GI50 (OVCAR-3; [17]): 383 nM
IC50 (Bovine brain tubulin [6]): > 20 µM
GI50 (SF-539; Homo sapiens): 427 nM

COc1cc2c(cc1OS(N)(=O)=O)CC[C@@H]1[C@@H]2CC[C@]2(C)[C@@H](OS(N)(=O)=O)CC[C@@H]12 [Compound 4, 2-methoxyestradiol-3,17-O,O-bissulfamate, reference compound]
bioavailability [8]: ~85%
GI50 [2, 9]: 520 nM
% of the compound in the reaction mixture, 0 days [7]: 100%
% of the compound in the reaction mixture, 15 days [7]: 81%
% of the compound in the reaction mixture, 30 days [7]: 69%
% hydrolysed (conversion into the phenol) after 30 days ([7]; 30 days): 31%
Colchicine binding (% Inhibition) (Bovine brain tubulin [5]): 33 ± 3%
IC50 (Bovine brain tubulin [6]): 2.3 ± 0.1 µM

COc1cc2c(cc1O)CC[C@@H]1[C@@H]2CC[C@]2(C)[C@@H](O)CC[C@@H]12 [Compound 1, 2-Methoxyestradiol, reference compound]
bioavailability [8]: ~1%
Colchicine binding (% Inhibition) (Bovine brain tubulin [5]): 36 ± 3%
IC50 (Bovine brain tubulin [6]): 8.3 ± 0.8 µM

COc1cc2c(cc1O)CC[C@@H]1[C@@H]2CC[C@]2(C)[C@@H](OS(N)(=O)=O)CC[C@@H]12 [Compound 22]
% of the compound in the reaction mixture, 0 days [7, 10]: 0%
% of the compound in the reaction mixture, 15 days [7, 11]: 19%
% of the compound in the reaction mixture, 30 days [7, 12]: 31%

C[C@]12CC[C@@H]3c4cc(C(F)F)c(OS(N)(=O)=O)cc4CC[C@H]3[C@@H]1CCC2=O [Compound 23, 2-difluoromethylestrone sulfamate, reference compound]
times more potent than 16, JEG-3 lysate assay (steroid sulfatase (STS) [1]; vs 16): about 3 times
% of the compound in the reaction mixture, 0 days [7, 10]: 100%
% of the compound in the reaction mixture, 15 days [7, 11]: 24%
% of the compound in the reaction mixture, 30 days [7, 12]: 5%
times more potent than 16, whole cells (steroid sulfatase (STS) [3]; vs 16): about 100 times

C[C@]12CC[C@@H]3c4cc(OC(F)F)c(OS(N)(=O)=O)cc4CC[C@H]3[C@@H]1CC[C@@H]2O [Compound 12, 2-Difluoromethoxy-3-sulfamoyloxy-17β-hydroxyestra-1,3,5(10)-triene]
GI50 (UACC-62; [14]): 498 nM
IC50 (steroid sulfatase (STS) [1]): 75 nM
GI50 (HOP-62; [15]): 634 nM
IC50 (NCI-60 cell line panel; 60 cell): 646 nM
GI50 ([2]; Homo sapiens, MCF7, 96 h): 1100 nM
GI50 (HCT-116; [16]): 406 nM
GI50 (SN12C; Homo sapiens, SN12C): 692 nM
IC50 (steroid sulfatase (STS) [3]): 18.6 nM
GI50 ([4]; Homo sapiens, MDA-MB-231, 48 h): 1110 nM
GI50 (OVCAR-3; [17]): 386 nM
Colchicine binding (% Inhibition) (Bovine brain tubulin [5]): 22 ± 1%
IC50 (Bovine brain tubulin [6]): 6.6 ± 0.7 µM
GI50 (SF-539; Homo sapiens): 313 nM
